From paper PMC7668563 (International journal of molecular biology (Edmond, Okla.), 2020)

What was measured:
[1] = molecular target: T1, apo-human transferrin (apo-hTf) (Homo sapiens, UniProt P02787); test: Fluorescence quenching of apo-hTf; type: binding; settings: for biomolecular quenching rate constant kq: kq=Ksv/τ0; for Stern-Volmer quenching constant Ksv / number of binding sites n: pH 7.4; for quenching association constant Ka: pH 7.4, modified Stern-Volmer
Procedure, shortened: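 Intrinsic fluorescence of apo-hTf in Tris-HCl pH 7.4 was titrated with test compound (Tris-HCl/2% DMSO). Conditions: excitation 280 nm, emission 290–500 nm, slits 10/5 nm, 1.0 cm quartz cell, at 296, 303, 310 and 317 K, triplicate titrations. Intensities were corrected for inner filter effect using absorbances at excitation and emission wavelengths. Ksv came from Stern-Volmer plots of F0/F vs [Q]; kq = Ksv/τ0 (τ0 ~1.0×10−8); Ka and n came from the modified Stern-Volmer equation.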

[2] = molecular target: T1, apo-human transferrin (apo-hTf); test: Thermodynamic parameters of apo-hTf complex formation; type: binding
Procedure, shortened: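 Ksv values were obtained from apo-hTf fluorescence quenching at pH 7.4 at 296, 303, 310 and 317 K. ΔH°, ΔS° and ΔG° were derived from linear regression of ln(Ksv) vs 1/T (Van't Hoff equation).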

[3] = tested on: human colorectal adenocarcinoma cell line, HT-29; settings: read-out: IC50 (±SD), HT-29, ref 19; cited from earlier work
[4] = molecular target: T1, apo-human transferrin (apo-hTf); test: Fluorescence resonance energy transfer; type: binding
Procedure, shortened: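 Emission spectrum of 1.0×10−5 mol L−1 apo-hTf and absorption spectrum of 1.0×10−5 mol L−1 test compound were recorded in 20 mM Tris-HCl pH 7.4 at room temperature, 260–450 nm, and their spectral overlap determined. E was calculated from apo-hTf fluorescence without and with equimolar test compound. R0 and donor–acceptor distance r came from Förster equations.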

[5] = tested on: human breast adenocarcinoma cell line, MCF-7; settings: read-out: IC50 (±SD), MCF-7, ref 19; cited from earlier work
[6] = molecular target: T1, apo-human transferrin (apo-hTf); test: Far-UV circular dichroism titration of apo-hTf, secondary structure content
Procedure, shortened: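 Apo-hTf (4.0×10−7 mol L−1) in 2 mM Tris-HCl pH 7.4 was titrated with a 1.0×10−3 mol L−1 stock of test compound in Tris-HCl/2% DMSO, to final 0–2.4×10−6 mol L−1. Far-UV CD was recorded from 190–250 nm under nitrogen in a 1.0 cm cell: six scans at 100 nm/min. Baseline was buffer ± DMSO at room temperature. α-Helix was derived from MRE at 208 nm; β-sheet and random coil by the CD-RRG method.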

[7] = molecular target: T1, apo-human transferrin (apo-hTf); test: UV-Vis absorbance titration of apo-hTf; type: binding

T1 sequence (P02787 20-698): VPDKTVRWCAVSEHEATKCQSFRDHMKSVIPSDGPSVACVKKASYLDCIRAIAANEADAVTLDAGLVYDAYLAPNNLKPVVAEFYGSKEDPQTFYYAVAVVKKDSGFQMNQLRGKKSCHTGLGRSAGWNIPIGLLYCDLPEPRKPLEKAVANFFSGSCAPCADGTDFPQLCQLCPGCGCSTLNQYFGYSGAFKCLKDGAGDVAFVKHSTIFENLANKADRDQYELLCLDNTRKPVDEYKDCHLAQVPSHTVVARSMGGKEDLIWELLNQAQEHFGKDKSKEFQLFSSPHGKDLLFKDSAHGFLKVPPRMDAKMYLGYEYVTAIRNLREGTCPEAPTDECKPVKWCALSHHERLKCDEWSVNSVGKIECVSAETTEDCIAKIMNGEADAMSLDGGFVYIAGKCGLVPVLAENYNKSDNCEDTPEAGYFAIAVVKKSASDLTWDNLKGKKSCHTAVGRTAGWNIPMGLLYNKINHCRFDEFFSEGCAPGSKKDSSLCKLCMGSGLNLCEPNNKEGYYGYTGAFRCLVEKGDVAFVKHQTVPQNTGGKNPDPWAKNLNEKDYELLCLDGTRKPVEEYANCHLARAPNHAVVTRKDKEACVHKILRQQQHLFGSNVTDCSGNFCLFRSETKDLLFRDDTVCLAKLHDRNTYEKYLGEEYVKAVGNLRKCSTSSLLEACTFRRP

## C1CCCC1.C1CCCC1.[Cl][W][Cl] [Cp2WCl2]
[1]; 296 K
  biomolecular quenching rate constant kq: 1.61e+11 M⁻¹ s⁻¹
  Stern-Volmer quenching constant Ksv: 1610 M⁻¹
  number of binding sites n: 1.16
  quenching association constant Ka: 7800 M⁻¹
[1]; 303 K
  biomolecular quenching rate constant kq: 1.76e+11 M⁻¹ s⁻¹
  Stern-Volmer quenching constant Ksv: 1760 M⁻¹
  number of binding sites n: 1.13
  quenching association constant Ka: 6000 M⁻¹
[1]; 310 K
  biomolecular quenching rate constant kq: 1.89e+11 M⁻¹ s⁻¹
  Stern-Volmer quenching constant Ksv: 1890 M⁻¹
  number of binding sites n: 1.08
  quenching association constant Ka: 4200 M⁻¹
[1]; 317 K
  biomolecular quenching rate constant kq: 2.09e+11 M⁻¹ s⁻¹
  Stern-Volmer quenching constant Ksv: 2090 M⁻¹
  number of binding sites n: 1.04
  quenching association constant Ka: 3200 M⁻¹
[2]; 296 K
  ∆G°: -4.343 kcal/mol
[2]; 303 K
  ∆G°: -4.498 kcal/mol
[2]; 310 K
  ∆G°: -4.653 kcal/mol
[2]; 317 K
  ∆G°: -4.809 kcal/mol
[2]; pH 7.4, from Ksv at 296-317 K
  ∆H°: 2.24 kcal/mol
  ∆S°: 93.12 J/mol K
[3]
  IC50: 1000 µM
[4]; k^2=2/3, n=1.336, ØD=0.118
  Förster critical energy transfer distance R0: 4.53 nm
  binding distance r (donor-acceptor): 6.05 nm
[4]; room temperature, 1.0×10^−5 mol L^−1 each
  efficiency of energy transfer E: 0.15
[5]
  IC50: 630 µM
[6]; compound concentration 0.4 (M)
  other secondary structure content of apo-hTf: 18.3%
  random coil content of apo-hTf: 33.7%
  α-helix content of apo-hTf: 29.8%
  β-sheet content of apo-hTf: 18.2%
[6]; compound concentration 0.8 (M)
  other secondary structure content of apo-hTf: 18.4%
  random coil content of apo-hTf: 33.8%
  α-helix content of apo-hTf: 29.5%
  β-sheet content of apo-hTf: 18.3%
[6]; compound concentration 1.2 (M)
  other secondary structure content of apo-hTf: 18.6%
  random coil content of apo-hTf: 33.9%
  α-helix content of apo-hTf: 29.1%
  β-sheet content of apo-hTf: 18.4%
[6]; compound concentration 1.6 (M)
  other secondary structure content of apo-hTf: 19.1%
  random coil content of apo-hTf: 34.1%
  α-helix content of apo-hTf: 28.3%
  β-sheet content of apo-hTf: 18.5%
[6]; compound concentration 2 (M)
  other secondary structure content of apo-hTf: 19.2%
  random coil content of apo-hTf: 34.3%
  α-helix content of apo-hTf: 27.9%
  β-sheet content of apo-hTf: 18.6%
[6]; compound concentration 2.4 (M)
  other secondary structure content of apo-hTf: 19.4%
  random coil content of apo-hTf: 34.4%
  α-helix content of apo-hTf: 27.5%
  β-sheet content of apo-hTf: 18.7%
[7]; absorbance at 280 nm
  Ka at 280 nm: 2930 M⁻¹
[7]; absorbance at 361 nm
  Ka at 361 nm: 2980 M⁻¹
[7]; absorbance of apo-hTf at 280 nm, pH 7.4
  Association constants, Ka, 280 nm: 2.93 10^3 M^−1
[7]; absorbance of apo-hTf at 361 nm, pH 7.4
  Association constants, Ka, 361 nm: 2.98 10^3 M^−1
